How the values were obtained:
[1] = biological target: X (Homo sapiens, UniProt P28074); test: In vitro proteasome activity assay, purified human 20S proteasome, Ac-WLA-AMC; assay type: biochemical
[2] = test system: IL-1α; test: Serum IL-1α levels in Tg2576 mice; assay type: in vivo, mouse; details: 10 mg/kg twice weekly for 3 weeks, vs vehicle
Method in brief: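 Serum from 9-month-old Tg2576 mice (dosed or vehicle) diluted 1:5, then incubated with IL-1α standards (seven serial twofold dilutions) on capture-antibody-coated plates for 2 h at room temperature. Five washes, detection antibody 1 h, avidin-HRP 30 min, five washes, substrate, stop with 2N H2SO4. Absorbance read at 450 nm; n=3.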

[3] = biological target: T1, ABCG2 (Homo sapiens, UniProt Q9UNQ0); test: ABCG2 interaction assay; assay type: cell-based; details: MDCKII/ABCG2 cells, PhA 1 μM; DB-60 (20) 2 or 5 μM, Ko143 0.2 μM
T1 sequence (Q9UNQ0 1-655): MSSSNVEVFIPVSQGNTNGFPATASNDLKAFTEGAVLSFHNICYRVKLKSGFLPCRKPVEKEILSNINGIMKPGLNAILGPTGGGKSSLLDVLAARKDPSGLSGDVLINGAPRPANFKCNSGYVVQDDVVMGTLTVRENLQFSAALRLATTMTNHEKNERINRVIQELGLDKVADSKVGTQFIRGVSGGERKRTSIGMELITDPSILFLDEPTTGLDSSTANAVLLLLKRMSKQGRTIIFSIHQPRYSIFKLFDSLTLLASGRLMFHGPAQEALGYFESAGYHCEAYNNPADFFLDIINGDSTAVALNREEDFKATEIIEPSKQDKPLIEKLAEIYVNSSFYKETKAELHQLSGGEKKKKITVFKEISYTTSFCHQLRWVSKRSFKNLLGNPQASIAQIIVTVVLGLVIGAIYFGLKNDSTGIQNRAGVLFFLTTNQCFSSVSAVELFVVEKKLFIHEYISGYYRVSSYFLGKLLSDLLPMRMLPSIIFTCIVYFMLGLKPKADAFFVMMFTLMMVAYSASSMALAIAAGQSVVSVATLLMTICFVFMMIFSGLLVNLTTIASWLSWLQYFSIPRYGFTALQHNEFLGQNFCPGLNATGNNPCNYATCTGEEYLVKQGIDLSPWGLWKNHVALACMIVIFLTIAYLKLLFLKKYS

[4] = test system: Tg2576 mice; test: Morris water maze, probe trial and passive avoidance in Tg2576 mice; assay type: in vivo, mouse; details: 10 mg/kg twice weekly for 3 weeks
Method in brief: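 Tg2576 mice (9-month-old, acclimatised one month) were injected with 10 mg/kg twice weekly for 3 weeks. Morris water maze training ran on days 1–5: hidden platform 1–1.5 cm below 25 ± 1 °C water, three 60-s trials daily from randomised starts. The probe trial on day 6 tracked swimming for 60 s and recorded time in the former platform quadrant by video. Student's t-test, n=5.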

[5] = In vitro metabolic stability in mouse whole blood; assay type: in vitro ADME; details: ICR mice, 1 μM, 0, 10 and 30 min, compared with YU102
Method in brief: (§1)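 Matrices came from male 7-week-old ICR mice: whole blood with 25 IU/mL heparin, and liver homogenised in ice-cold PBS (2.5 mL/g). After pre-incubation at 37 °C, test compound was added to 1 μM final. Sampling was at 0, 10 and 30 min for blood and 0, 10 and 20 min for liver. […] Remaining drug was measured by LC-MS/MS.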

[6] = test system: IL-1α; test: IL-1α release by LPS-activated BV-2 cells; assay type: cell-based, murine; details: LPS 1 μg/mL
Method in brief: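 BV-2 microglia were stimulated with LPS (1 μg/mL). IL-1α in the culture supernatants was measured by sandwich ELISA. Supernatants and standards (seven serial twofold dilutions) sat overnight at 4 °C on capture-antibody plates, then went through detection antibody (1 h), avidin-HRP (30 min), substrate, and a 2N H2SO4 stop. A450 was read. Three technical replicates, SD shown.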

[7] = test system: retinal pigment epithelium (RPE); test: RPE flat mounts, anti-β-catenin immunostaining; assay type: in vivo, mouse
Method in brief: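 After behaviour testing, eyes from treated Tg2576 mice and from age-matched non-transgenic ICR mice were fixed in 4% paraformaldehyde (1 h, RT). Eyecups were dissected, retina removed, and RPE sheets permeabilised (0.2% Triton X-100, 15 min) and blocked (3% BSA, 1 h). Sheets were stained with anti-β-catenin (1:100, overnight 4 °C), then Alexa 555 secondary (1:1000, 2 h RT), and imaged by confocal microscopy. Images are representative of 3 independent replicates.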

[8] = In vitro metabolic stability in mouse liver homogenates; assay type: in vitro ADME; details: ICR mice, 1 μM, 0, 10 and 20 min, compared with YU102
Method in brief: as §1

[9] = biological target: LMP2 (Mus musculus, UniProt P28076); test: LMP2 activity in brain homogenates after single intravenous dosing; assay type: in vivo; details: ICR mice, single intravenous dosing 10 mg/kg, 1-hour post-dosing
[10] = Observation of overt toxicity during treatment; assay type: in vivo; details: Tg2576 or non-transgenic ICR mice during the test period
[11] = biological target: LMP7 (Homo sapiens, UniProt P28062); test: In-cellulo LMP7 inhibition in RPMI-8226/ABCB1 vs parental RPMI-8226 cells; assay type: cell-based; details: Supple. Table S1
Method in brief: (§2)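 Lysates (14,000 g, 20 min, 4 °C; 5 μg protein) in 20 mM Tris-HCl, 0.5 mM EDTA, 0.035% SDS, pH 8.0, received Ac-PAL-AMC (LMP2) or Ac-ANW-AMC (LMP7), each at 100 μM. Fluorescence (ex 360/em 460 nm) was read every minute for 1 h. IC50s were compared between lines.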

[12] = biological target: T2, LMP2 (Homo sapiens, UniProt P28065); test: In-cellulo LMP2 inhibition in RPMI-8226/ABCB1 vs parental RPMI-8226 cells; assay type: cell-based; details: either cell line
Method in brief: as §2

[13] = biological target: T2, LMP2; test: In vitro proteasome activity assay, purified human 20S proteasome, Ac-PAL-AMC; assay type: biochemical; details: P3-proline substitution of 21, purified proteasome

For `CC(C)C[C@H](NC(=O)[C@@H]1Cc2ccc(cc2)OCCCCCCC(=O)N2CCC[C@H]2C(=O)N1)C(=O)[C@@]1(C)CO1` [compound 16, (1^2S,4S)-N-((S)-4-Methyl-1-((R)-2-methyloxiran-2-yl)-1-oxopentan-2-yl)-2,14-dioxo-7-oxa-3-aza-1(2,1)-pyrrolidina-6(1,4)-benzenacyclotetradecaphane-4-carboxamide], which IC50 [1] is on record?
Its IC50 is greater than 10 µM.

With `C[C@]1(C(=O)[C@H](Cc2ccccc2)NC(=O)[C@@H]2Cc3ccc(cc3)OCCCCCCCC(=O)N3CCC[C@H]3C(=O)N2)CO1` [compound 20, (1^2S,4S)-N-((S)-1-((R)-2-Methyloxiran-2-yl)-1-oxo-3-phenylpropan-2-yl)-2,15-dioxo-7-oxa-3-aza-1(2,1)-pyrrolidina-6(1,4)-benzenacyclopentadecaphane-4-carboxamide] as the molecule, how does the “serum levels of IL-1α” value [2] read?
Its value is “lower in Tg2576 mice receiving DB-60 (20) treatment than the control mice”.

What about the “inhibition of the ABCG2-mediated efflux of PhA (cellular accumulation of PhA)” value [3] of the same molecule?
Its value is “no inhibition of the ABCG2-mediated efflux of PhA”.

What about the “probe trial: percentage of time spent in the target quadrant” value ([4]; day 6, vs control) of the same molecule?
The value was “higher than control mice”.

What about the “passive avoidance test: step-through latency” value ([4]; days 7-8, vs control) of the same molecule?
Its value is “performed better in a fear-aggravated test (passive avoidance) than control mice”.

And the “metabolic stability in whole blood” value [5]?
Its value is “greater metabolic stability than YU102”.

And the “release of IL-1α by LPS-activated microglial BV-2 cells” value [6]?
The value was “decreased the release of IL-1α”.

What about the “RPE structure in Tg2576 mice” value ([7]; Tg2576 mice after behavior tests, anti-β-catenin staining) of the same molecule?
The value was “displayed the orderly structure”.

And the “RPE structural integrity in non-transgenic ICR mice” value ([7]; age-matching non-transgenic ICR mice treated with DB-60 (20))?
The value was “not affected”.

What about the “stability in liver homogenates” value [8] of the same molecule?
Its value is “superior to YU102”.

What about the “inhibition of LMP2 activity in brain homogenates” value [9] of the same molecule?
Its value is “no appreciable inhibition of the LMP2 activity”.

And the overt toxicity [10]?
Its overt toxicity is “No sign of overt toxicity”.

And the “fold decrease of LMP7 inhibition, RPMI-8226/ABCB1 vs parental RPMI-8226” value [11]?
The value was ~ 2 fold.

Which IC50 [1] does the source give for `C[C@]1(C(=O)[C@H](Cc2ccccc2)NC(=O)[C@@H]2COCCCCCC(=O)N3CCC[C@H]3C(=O)N2)CO1` [compound 25, (3S,15aS)-N-((S)-1-((R)-2-Methyloxiran-2-yl)-1-oxo-3-phenylpropan-2-yl)-1,11-dioxotetradecahydropyrrolo[2,1-f][1]oxa[4,7]diazacyclotridecine-3-carboxamide] here?
The IC50 was greater than 10 µM.

With `CC(C)C[C@H](NC(=O)[C@@H]1COCCCCCC(=O)NCC(=O)N2CCC[C@H]2C(=O)N1)C(=O)[C@@]1(C)CO1` [compound 26, (3S,18aS)-N-((S)-4-Methyl-1-((R)-2-methyloxiran-2-yl)-1-oxopentan-2-yl)-1,11,14-trioxohexadecahydro-6H-pyrrolo[2,1-f][1]oxa[4,7,10]triazacyclohexadecine-3-carboxamide] as the molecule, how does the IC50 [1] read?
Its IC50 is greater than 10 µM.

What about the “LMP2 inhibition in RPMI-8226/ABCB1 and parental RPMI-8226 cells” value [12] of the same molecule?
Its value is “no LMP2 inhibition in either cell line”.

For `CC(C)C[C@H](NC(=O)[C@@H]1COCCCCCCC(=O)NCC(=O)N2CCC[C@H]2C(=O)N1)C(=O)[C@@]1(C)CO1` [compound 27, (3S,19aS)-N-((S)-4-Methyl-1-((R)-2-methyloxiran-2-yl)-1-oxopentan-2-yl)-1,12,15-trioxooctadecahydropyrrolo[2,1-f][1]oxa[4,7,10]triazacycloheptadecine-3-carboxamide], which IC50 [1] is on record?
Its IC50 is greater than 10 µM.

And the “LMP2 inhibition in RPMI-8226/ABCB1 and parental RPMI-8226 cells” value [12]?
The value was “no LMP2 inhibition in either cell line”.

Which results are given for `CC(C)C[C@H](NC(=O)[C@@H]1COCCCCCC(=O)N2C[C@H](F)C[C@H]2C(=O)N1)C(=O)[C@@]1(C)CO1` [compound 32, (3S,14S,15aS)-14-Fluoro-N-((S)-4-methyl-1-((R)-2-methyloxiran-2-yl)-1-oxopentan-2-yl)-1,11-dioxotetradecahydropyrrolo[2,1-f][1]oxa[4,7]diazacyclotridecine-3-carboxamide]?
IC50 [1]: > 10 µM; LMP2 inhibitory potency compared with 21 [13]: substantial decrease in the LMP2 inhibitory potency

What does the source list for `CC(C)C[C@H](NC(=O)[C@@H]1COCCCCCC(=O)N2CC(F)(F)C[C@H]2C(=O)N1)C(=O)[C@@]1(C)CO1` [compound 33, (3S,15aS)-14,14-Difluoro-N-((S)-4-methyl-1-((R)-2-methyloxiran-2-yl)-1-oxopentan-2-yl)-1,11-dioxotetradecahydropyrrolo[2,1-f][1]oxa[4,7]diazacyclotridecine-3-carboxamide]?
IC50 [1]: > 10 µM; LMP2 inhibitory potency compared with 21 [13]: LMP2 inhibitory potency similar to 21

What does the source list for `CC(C)C[C@H](NC(=O)[C@@H]1COCCCCCC(=O)N2CCC[C@@]2(C)C(=O)N1)C(=O)[C@@]1(C)CO1` [compound 34, (3S,15aS)-15a-Methyl-N-((S)-4-methyl-1-((R)-2-methyloxiran-2-yl)-1-oxopentan-2-yl)-1,11-dioxotetradecahydropyrrolo[2,1-f][1]oxa[4,7]diazacyclotridecine-3-carboxamide]?
IC50 [1]: > 10 µM; LMP2 inhibitory potency compared with 21 [13]: substantial decrease in the LMP2 inhibitory potency

For `CC(C)C[C@H](NC(=O)[C@@H]1COCCCCCC(=O)N2CC[C@H]2C(=O)N1)C(=O)[C@@]1(C)CO1` [compound 35, (10S,13S)-N-((S)-4-Methyl-1-((R)-2-methyloxiran-2-yl)-1-oxopentan-2-yl)-2,12-dioxo-8-oxa-1,11-diazabicyclo[11.2.0]pentadecane-10-carboxamide], which IC50 [1] is on record?
The IC50 was greater than 10 µM.

What about the “LMP2 inhibitory potency compared with 21” value [13] of the same molecule?
The value was “LMP2 inhibitory potency similar to 21”.

With `CC(C)C[C@H](NC(=O)[C@@H]1COCCCCCC(=O)N2CCCC[C@H]2C(=O)N1)C(=O)[C@@]1(C)CO1` [compound 36, (3S,16aS)-N-((S)-4-Methyl-1-((R)-2-methyloxiran-2-yl)-1-oxopentan-2-yl)-1,11-dioxotetradecahydro-2H-pyrido[2,1-f][1]oxa[4,7]diazacyclotridecine-3-carboxamide] as the molecule, how does the IC50 [1] read?
Its IC50 is greater than 10 µM.

And the “LMP2 inhibitory potency compared with 21” value [13]?
The value was “substantial decrease in the LMP2 inhibitory potency”.
